The target in data set [1] is T1, Glucose-dependent insulinotropic receptor (Homo sapiens, UniProt Q8TDV5).
T1 sequence (Q8TDV5 whole entry): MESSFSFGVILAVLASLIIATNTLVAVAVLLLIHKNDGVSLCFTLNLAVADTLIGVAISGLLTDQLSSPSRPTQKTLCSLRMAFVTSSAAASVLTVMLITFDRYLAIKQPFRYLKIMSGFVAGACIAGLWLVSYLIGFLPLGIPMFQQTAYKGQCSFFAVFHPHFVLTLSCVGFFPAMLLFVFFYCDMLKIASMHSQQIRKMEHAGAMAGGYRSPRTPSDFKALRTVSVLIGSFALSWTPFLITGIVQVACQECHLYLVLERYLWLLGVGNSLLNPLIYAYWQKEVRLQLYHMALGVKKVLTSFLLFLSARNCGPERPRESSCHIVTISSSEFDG
The data set is described as follows: Agonist activity at GPR119 (unknown origin) assessed as increase in cAMP level by cAMP HTRF assay. The class given is functional. The gist of the method:
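Cell-based GPR119 agonist assay with a top test concentration of 10 μM. EC50 values are reported as means.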
A general note: Cyclic AMP is a second messenger, typically raised through Gs and lowered through Gi signalling.

Data set [2] can be described thus: Solubility of compound. The class given is physicochemical. In short, it runs like this:
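Aqueous solubility (logS and mg/ml) was calculated in silico, not measured experimentally.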

Data set [3] relates to Mus musculus. In words: Hypoglycemic activity in C57BL/6 mouse assessed as reduction in blood glucose AUC at 20 and 50 mg/kg, po measured immediately by glucose challenge by OGTT relative to control. The class given is functional. The arrangement: scale not given: the % may be the effect or the level left. The gist of the method:
(§1)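 Normal male C57BL/6J mice received vehicle or compound at 20, 50 or 100 mg/kg, then a glucose challenge of 2 g/kg (10 ml/kg). Blood glucose was followed over 0–120 min and AUC0–120 min calculated. Mean ± SD, n=6, versus vehicle group.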

Data set [4] concerns Mus musculus. The data set is described as follows: Hypoglycemic activity in C57BL/6 mouse assessed as reduction in blood glucose AUC at 100 mg/kg, po measured after 2 hrs by glucose challenge by OGTT relative to control. The class given is functional. The arrangement: scale not given: the % may be the effect or the level left. In short, it runs like this: as §1
The target of data set [5] is T2, Glucose-dependent insulinotropic receptor (Homo sapiens) (UniProt Q8TDV5).
T2 sequence (whole entry): T1 sequence (Q8TDV5 whole entry)
In words: Agonist activity at GPR119 (unknown origin) assessed as increase in cAMP level at 10 uM by cAMP HTRF assay relative to oleoylethanolamide. The class given is functional. In short, it runs like this:
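Cell-based GPR119 agonism at a single 10 μM concentration. Response is expressed as percent of the maximal efficacy of the reference agonist oleoylethanolamide (OEA). Values are means.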

The subject of data set [6] is Mus musculus. The data set is described as follows: Hypoglycemic activity in C57BL/6 mouse assessed as reduction in blood glucose AUC at 20 and 50 mg/kg, po measured after 2 hrs by glucose challenge by OGTT relative to control. The class given is functional. Also on record: scale not given: the % may be the effect or the level left. In short, it runs like this:
as §1

The nature of data set [7]: Toxicity in C57BL/6 mouse […] model assessed as reduction in food intake at 20 mg/kg, po observed for 4 weeks. The class given is organism-based. The conditions noted are these: in vivo, 672 h. The gist of the method: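 Diet-induced obese mice were treated at 20 mg/kg for 4 weeks, and average food intake was recorded over the treatment period. Mean ± SD, n=6, compared with vehicle.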

The test system of data set [8] is Mus musculus. In words: Antidiabetic activity in C57BL/6 mouse […] model assessed as reduction in body weight gain at 20 mg/kg, po administered for 4 weeks and measured on day 28. The class given is functional, organism-based. The gist of the method:
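Diet-induced obese mice were given 20 mg/kg for 4 weeks, with body weight recorded through day 28. Mean ± SD, n=6, versus vehicle group.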

The subject of data set [9] is Mus musculus. In words: Hypoglycemic activity in C57BL/6 mouse […] model assessed as reduction in blood glucose AUC at 20 mg/kg, po administered for 28 days and measured after 2 hrs on day 28 by glucose challenge by OGTT relative to control. The class given is functional. Also on record: scale not given: the % may be the effect or the level left. In short, it runs like this: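 Diet-induced obese mice were dosed with 20 mg/kg repeatedly for 28 days. On day 28 an OGTT (2 g/kg glucose) was run with blood glucose tracked over 0–120 min and AUC0–120 min derived. Fasting glucose was also taken at day 28. Mean ± SD, n=6, versus vehicle.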

The text below walks through data of ChEMBL document CHEMBL4616602, “Design and biological evaluation of tetrahydropyridine derivatives as novel human GPR119 agonists” (Bioorg Med Chem Lett, 2020).

pEC50: −log10 of the molar value. ≈ marks a conversion by molar mass, not a printed value. Calls of active or inactive are those of the source. The calls are words filed in the database; no cut-off is given here.

Broadly, the pEC50 is the negative decadic logarithm of the EC50, by convention in mol/L. The solubility is the concentration that dissolves in the medium under given conditions. One may read the Emax as the size of the effect at its maximum, as opposed to the concentration needed.

Regarding `CCc1cnc(N2CC=C(c3nc(COc4ccc(-n5cnnn5)cc4)cs3)CC2)nc1`, in data set [1], the pEC50 is 8.31. Further, the solubility in [2] was 56 µg/mL (≈ 125 µM). Besides, the Activity in data set [3] is given as 20.11%; in data set [4], 35.05%; in data set [6], 26.77%; in [7], “Non-Toxic”; in data set [9], 34.8%. In addition, the Emax in [5] worked out at 110%. Also, the result in data set [8] was Active.
In the case of `CC(C)(C)OC(=O)N1CC=C(c2nc(CNc3ccc(Cl)c(I)c3)cs2)CC1`, the Emax in data set [5] was determined as 5.25%.
The same measure, in the same setting: the value for `CCc1ccc(N2CC=C(c3nc(COc4ccc(-n5cnnn5)cc4)cs3)CC2)nc1` was 78.5%; that for `CCc1ccc(N2CC=C(c3nc(COc4ccc(-n5cnnn5)cc4F)cs3)CC2)nc1` was 89.6%.
Turning to `CC(C)(C)OC(=O)N1CC=C(c2nc(COc3ccc(-n4cnnn4)cc3Cl)cs2)CC1`, the pEC50 in data set [1] was 6.97. In data set [5], the Emax was determined as 94.4%.
For `CCCCCCCC/C=C\CCCCCCCC(=O)NCCO` [OLEOYLETHANOLAMIDE], the pEC50 in [1] was 6.03.
As for `COc1ccc(C(C)=O)cc1OCc1csc(C2=CCN(C(=O)OC(C)(C)C)CC2)n1`, the Emax in data set [5] is -5.65%.
Consider `CC(C)(C)OC(=O)N1CC=C(c2nc(COc3ccc(-n4cnnn4)cc3)cs2)CC1`, for which the pEC50 in data set [1] is 6.95. Further, in [5], the Emax is 95.4%.
For `COC(=O)c1sccc1NCc1csc(C2=CCN(C(=O)OC(C)(C)C)CC2)n1`, in [5], the Emax was 13%.
Still for that read-out and setting: next, `CC(C)(C)OC(=O)N1CC=C(c2nc(COc3cccc(-n4cnnn4)c3)cs2)CC1`: -2.17%.
Regarding `COc1ccc(OCc2csc(C3=CCN(C(=O)OC(C)(C)C)CC3)n2)cc1OC`, the Emax in data set [5] was 10.7%.
As for `COc1ccc(NCc2csc(C3=CCN(C(=O)OC(C)(C)C)CC3)n2)cc1OC`, the Emax in data set [5] was -6.25%.
In the case of `CCCC(=O)c1ccc(OCc2csc(C3=CCN(C(=O)OC(C)(C)C)CC3)n2)cc1`, the Emax in [5] was determined as 62.5%.
Take `CC(C)(C)OC(=O)N1CC=C(c2nc(COc3ccc(S(C)(=O)=O)cc3)cs2)CC1`: in [1], the pEC50 is 6.17. The Emax in [5] is 78%.
For the compound `CC(C)(C)OC(=O)N1CC=C(c2nc(COc3ccc4c(c3)OCO4)cs2)CC1`, the Emax in [5] came out at 11.5%.
Consider `CCc1ccc(N2CC=C(c3nc(COc4ccc(S(C)(=O)=O)cc4)cs3)CC2)nc1`, for which, in data set [5], the Emax stood at 71.5%.
For the compound `CCc1cnc(N2CC=C(c3nc(COc4ccc(S(C)(=O)=O)cc4)cs3)CC2)nc1`, in data set [1], the pEC50 was 7.15. Besides, in [5], the Emax was determined as 105%.
Consider `CCc1cnc(N2CC=C(c3nc(COc4ccc(-n5cnnn5)cc4Cl)cs3)CC2)nc1`, for which the pEC50 in [1] is 7.99. Besides, the Activity in data set [4] is listed as 12.11%. Moreover, the Emax in data set [5] was 109%.
In the case of `CCc1cnc(N2CCC(c3nc(COc4ccc(-n5cnnn5)cc4)cs3)CC2)nc1` [MBX-2982], the pEC50 in [1] was 8.41. The compound further yielded a solubility in data set [2] of 37 µg/mL (≈ 82.5 µM). Besides, the Activity in data set [3] was 18.47%; in data set [4], 29.22%; in [6], 26.72%; in data set [7], “Non-Toxic”; in [9], 23.61%. Moreover, the Emax in data set [5] is 113%. Moreover, in data set [8], the outcome was Active.
Consider `COc1ccc(Br)cc1OCc1csc(C2=CCN(C(=O)OC(C)(C)C)CC2)n1`, for which the Emax in [5] is -14.2%.
Still for that read-out and setting: the value for `COc1ccc(NCc2csc(C3=CCN(C(=O)OC(C)(C)C)CC3)n2)c(OC)c1` was -7.44%.
`CC(C)(C)OC(=O)N1CC=C(c2nc(COc3ccc(-n4cnnn4)cc3F)cs2)CC1`: in data set [1], the pEC50 was 6.97. Besides, the Emax in [5] was 105%.
As to `CC(C)(C)OC(=O)N1CC=C(c2nc(CNc3ccc(-n4cnnn4)cc3)cs2)CC1`, the Emax in [5] worked out at 35.5%.
The same measure, in the same setting: the value for `CC(C)(C)OC(=O)N1CC=C(c2nc(CNc3cc(C(F)(F)F)cc(C(F)(F)F)c3)cs2)CC1` was -2.16%.
For `CC(C)(C)OC(=O)N1CC=C(c2nc(COc3ccc(Cl)cc3)cs2)CC1`, the Emax in [5] was -7.34%.
Same read-out and setting: next, `CC(C)(C)OC(=O)N1CC=C(c2nc(COc3ccc(C(C)(C)C)cc3C(C)(C)C)cs2)CC1`: 1.7%; `CC(C)(C)OC(=O)N1CC=C(c2nc(CNc3ccc(S(C)(=O)=O)cc3)cs2)CC1`: 26%.
Same read-out and setting: next, `CC(C)(C)OC(=O)N1CC=C(c2nc(COc3ccc(OC(F)(F)F)cc3)cs2)CC1`: 7.04%.
Turning to `CCc1ccc(N2CC=C(c3nc(COc4ccc(-n5cnnn5)cc4Cl)cs3)CC2)nc1`, in data set [5], the Emax is 72.7%.
On the same count and under the same terms, the value for `CC(C)(C)OC(=O)N1CC=C(c2nc(COc3ccc(C4CCCCC4)cc3)cs2)CC1` was 19.7%.
For `CCc1cnc(N2CC=C(c3nc(COc4ccc(-n5cnnn5)cc4F)cs3)CC2)nc1`, the pEC50 in data set [1] was 8.06. In addition, the values for the Activity in [3], in [4] and in data set [6] were 1.2%, 26.81% and 14.16%, respectively. In addition, the Emax in data set [5] stood at 115%.
In the case of `COc1ccc(-n2cnnn2)cc1OCc1csc(C2=CCN(C(=O)OC(C)(C)C)CC2)n1`, the Emax in [5] was 8.4%.
